The list is not random: actives were taken first. Their share in the collection is about 3.1%.
PGC1a acetyl inh = PGC1a acetylation modulation, inhibitor mode. U2OS PGC1a acetylation, AlphaScreen anti-acetyl-lysine; with virally co-expressed GCN5 acetyltransferase. inhibition, % at 15.6 µM. 350,000 tested, 0.17% active;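 active means every replicate shows inhibition of at least 40%; inconclusive means mean inhibition at least 40% but some replicate below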;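 further: 0% = neutral control wells and 100% = positive control wells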
FGF22 binding = shifts melting point of recombinant human FGF22; Q9HCT0; recombinant FGF22 thermal shift, SYPRO orange fluorescence; percent of sucrose octasulfate shift, DMSO zero; activity (Tm shift, normalised), % at 9.99 µM; 340,000 tested, 1.5% active; AID 651658;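 active means mean Tm shift, scaled 0 neutral to 100 positive control, at about 1.3% or above, every replicate too, limit read from the data; inconclusive means no clear call, values can overlap the other calls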
Target sequence (Q9HCT0 whole entry, looked up): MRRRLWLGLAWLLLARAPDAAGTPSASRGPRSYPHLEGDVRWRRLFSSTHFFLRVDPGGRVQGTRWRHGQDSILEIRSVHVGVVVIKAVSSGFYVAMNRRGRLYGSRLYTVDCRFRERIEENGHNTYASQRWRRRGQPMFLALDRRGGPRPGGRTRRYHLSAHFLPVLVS
PAX8 inh HTS = lowers PAX8-driven luciferase in RMG-I cells. RMG-I TPO-luciferase reporter, SteadyGlo, 24 h. inhibition, % at 12.6 µM. 360,000 tested, 1.2% active. AID 652154;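 active means mean replicate inhibition at least 60% with every replicate also reaching 60%; inconclusive means only one of the two criteria is met; inactive means mean below 60% and not all replicates reaching 60%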;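 further: luciferase light reporting Pax8 driven TPO promoter activity; plate controls were median of neutral control wells for no effect and mitoxantrone controls for full effect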
EWS-Fli inh = inhibitors of EWS/Fli oncoprotein transcriptional activity | inhibition, % at 12.6 µM | A673 NR0B1-luciferase reporter, viability-normalised | 350,000 tested, 0.67% active;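 active means mean inhibition of at least 50% after viability correction, with every replicate also passing that limit; inconclusive means mean reaches 50% but only one of two replicates passes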;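 further: firefly luciferase signal divided by Alamar Blue viability fluorescence both relative to DMSO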
HIV Env fusion = blocks HIV Env-driven cell-cell fusion; inhibition, % at 12.3 µM; AID 651610; HeLa-JRFL Env/CEM21 cell fusion, luciferase; 360,000 tested, 1.1% active;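 active means mean replicate inhibition score of at least 50 and every replicate individually at or above 50; inconclusive means only one of the two criteria met; inactive means mean below 50 and not all replicates reaching 50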;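 further: 0% = plate neutral controls and 100% = maraviroc near 300 nM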
FN deposition inh = fibronectin deposition inhibition; AID 743247; 350,000 tested, 0.086% active; inhibition, % at 12.6 µM; AH1F fibroblasts, Alexa488-fibronectin deposition fluorescence, overnight;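 active means mean inhibition across replicates of 30% or more, regardless of how many single replicates reach that level; inconclusive means mean under 30% yet at least half of replicates reach 30%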;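 further: positive control wells lacked labelled fibronectin entirely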
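Material: AH1F fibroblasts assembling fluorescent fibronectin matrix; amount: 10000 AH1F cells/well; medium: DMEM, 2% serum; reagent: Alexa488-fibronectin, 24 nM final in well; dosing: single compound dose, delivered by pin transfer; incubation: 1 h adhesion, overnight exposure; detection: fluorescence after three HBSS washes, excitation 485 nm, emission 525 nm; measure: fibronectin deposition inhibition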
Numbers without * were called inactive; u = inconclusive; x = no result shown; [ ] = dose if it differs, or a comment.

SMILES | PGC1a acetyl inh | FGF22 binding | PAX8 inh HTS | EWS-Fli inh | HIV Env fusion | FN deposition inh
Cc1cccc(S(=O)(=O)N2CC[C@@H]3[C@H](CO)N(C)c4ccc(-c5ccc(C#N)cc5)cc4[C@@H]32)c1 | -10.3 | -0.1 | 89.3* | 4.5 | x | 9.6
O=C(NNC(=O)c1cccs1)c1ccc(F)cc1 | x | 43.1* | -36.4 | -32.6 | -3.5 | 19.1
O=C(Nc1ccc(F)cc1)N[C@@H]1C=C[C@H](CC(=O)N2CCOCC2)O[C@@H]1CO | -3.2 | 0.0 | -11.2 | 2.0 | 8.3[16.7 µM] | 2.0
Cc1noc(C)c1NC(=O)Nc1ccc2c(c1)C(=O)N([C@H](C)CO)C[C@H](C)[C@@H](CN(C)C(=O)CCCN(C)C)OCCCC[C@@H](C)O2 | 0.5 | 0.2 | -21.3 | -8.6 | -13.5[16.7 µM] | x
O=Nc1c(O)c2ccccc2c2ccccc12 | 44.7* | -0.9 | 20.1 | 34.9 | 81.2* | 37.9*
Cc1cc(-n2c(SCC(=O)Nc3ccc(Br)cc3)nc3n[nH]c(C)c3c2=N)ccc1Cl | 3.8 | 0.3 | 15.8 | x | 10.1 | -1.3
Cc1ccc(S(=O)(=O)N2CCN(CC(=O)Nc3ccc(N4CCOCC4)cc3)CC2)cc1C | x | -0.1 | 73.9* | -97.7 | x | 6.3
O=S(=O)([N-]c1nc2ccccc2nc1-[n+]1ccccc1)c1ccc(F)cc1 | x | 44.7* | 16.4 | -3.3 | 16.5 | x
COC(=O)[C@]12C[C@H](CC(=O)N3CCN(C(=O)C4CC4)CC3)C(=O)N(CCC3=CCCCC3)C1=C[C@H](C(C)(C)C)O[C@@H]2C | x | -0.2 | 15.6 | 8.7 | 56.8* | -3.7
O=C(C[C@@H]1C[C@@H]2c3cc(NC(=O)Cc4ccncc4)ccc3O[C@@H]2[C@H](CO)O1)NCc1ccc(-c2ccccc2)cc1 | -5.0 | 0.0 | 102.1* | 11.1 | -0.3[16.7 µM] | x
Cc1cc(NC(=O)CS(=O)(=O)c2cn(Cc3cccc(F)c3)c3ccccc23)no1 | 0.7 | x | 28.6 | x | 73.2* | 5.0
C[C@@H](NC(=O)C[C@H]1C[C@@H]2c3cc(NC(=O)Nc4ccccc4F)ccc3O[C@@H]2[C@@H](CO)O1)c1ccccc1 | -4.4 | -0.3 | 20.4 | 2.1 | 17.8[16.7 µM] | x
O=C(C[C@H]1CC[C@@H]2[C@H](COC[C@@H](O)CN2C(=O)C2CCOCC2)O1)NCc1ccncc1 | -2.6 | -0.1 | -1.9 | -1.5 | -19.2[16.7 µM] | 3.0
COc1ccc(-c2[nH]ncc2CNC(C)c2ccccc2Cl)cc1F (stereo unspecified) | -8.7 | 0.0 | -7.4 | 3.3 | 51.5 | 3.0
CCOC(=O)C1(CCOc2ccccc2)CCN(Cc2ccncc2)CC1 | 0.8 | 0.2 | 23.4 | 19.4 | 20.1 | -6.0
C[C@H](CO)N1C[C@H](C)[C@H](CN(C)Cc2ccc3c(c2)OCO3)OCCCC[C@H](C)Oc2ccc(NC(=O)Nc3ccc4c(c3)OCO4)cc2C1=O | -18.8 | -0.6 | 22.4 | -0.8 | 66.1*[16.7 µM] | 7.3
C[C@@H]1CN([C@@H](C)CO)C(=O)c2cc(NC(=O)NC3CCCCC3)ccc2O[C@H]1CN(C)Cc1ccncc1 | -2.2 | x | -9.0 | -3.7 | -9.4[16.7 µM] | -6.1
O=C(c1cc([N+](=O)[O-])ccc1N1CCOCC1)N1CCN(c2ccccc2)CC1 | x | -0.1 | 90.8* | x | -105.6 | 0.2
CCC(C)(C)NC(=O)C(c1ccc(C)cc1)N(CC1CCCO1)C(=O)c1csnn1 (stereo unspecified) | x | -0.1 | -18.6 | -20.6 | 72.3* | -0.7
CN(C)CCCN(Cc1cc2cc3c(cc2[nH]c1=O)OCO3)C(=S)Nc1ccccc1 | 3.1 | 43.0* | 3.2 | -1.4 | 6.3 | -1.1
CCN(c1ccccc1)S(=O)(=O)c1ccc(Cl)c(C(=O)OCC(=O)NC(=O)C(C)C)c1 | x | 43.3* | 2.5 | 9.7 | -2.5 | 2.1
CCN(CC)c1ccc(C(=C2C=CC(=[N+](CC)CC)C=C2)c2ccc(N(CC)CC)cc2)cc1 | 83.4* | x | 112.8* | 34.3 | 62.1* | 60.4*
O=C(C[C@@H]1CC[C@@H]2[C@H](COC[C@@H](O)CN2C(=O)Nc2ccc(C(F)(F)F)cc2)O1)NC1Cc2ccccc2C1 | 5.0 | -0.1 | 87.9* | 31.1 | 5.5[16.7 µM] | -13.1
COC(=O)c1ccc(/C=C2/SC(=S)N(CCCC(=O)Nc3ccc(O)cc3)C2=O)cc1 | x | 0.2 | 18.0 | x | 0.4 | -3.9
Cc1ccc(S(=O)(=O)N2CCCCC2)cc1NC(=O)COc1ccccc1F | x | 43.2* | -3.4 | 11.4 | 12.6 | 0.4
SMILES | PGC1a acetyl inh | FGF22 binding | PAX8 inh HTS | EWS-Fli inh | HIV Env fusion | FN deposition inh
COc1cc(/C=C2\CC/C(=C\c3cc(OC)c(OC)c(OC)c3)C2=O)cc(OC)c1OC | x | -0.2 | 4.8 | 9.3 | 36.7 | x
OCC[C@@H]1C[C@@H](O)[C@H](O)[C@]2(OCc3ccccc32)O1 | -4.1 | -0.1 | 2.5 | -5.3 | 68.8* | 6.8
CCCC(=O)NC(c1ccc(OC)c(OC)c1)c1cc(Cl)c2cccnc2c1O (stereo unspecified) | 9.3 | 43.3* | 20.0 | 9.7 | 10.5 | -6.8
CCCNC(=O)C[C@H]1C[C@H]2c3cc(NC(=O)C4CCOCC4)ccc3O[C@H]2[C@@H](CO)O1 | -7.9 | -0.1 | -7.8 | -7.6 | -30.0[16.7 µM] | -0.5
Cc1ccc(-n2c(C)nnc2SCC(=O)NNC(=O)c2ccco2)cc1 | x | 44.0* | 0.9 | -15.0 | 1.4 | 2.7
CC1(C)Cc2c(sc(NC(=O)c3ccc(S(=O)(=O)N4CCCCCC4)cc3)c2C#N)C(C)(C)N1 | -3.1 | -0.1 | 7.4 | 0.3 | 62.9* | 1.9
CCOC(=O)c1cccc(NC(=O)CSc2nc3cccnc3n2C)c1 | -1.7 | x | 30.8 | x | 62.5* | 1.8
Cc1cc(C(=O)N2CCN(C(c3ccccc3)c3ccccc3)CC2)no1 | -5.7 | x | x | x | x | x
Cc1ccc(/C=C/C(=O)O)cc1S(=O)(=O)NCC1CCCO1 (stereo unspecified) | -1.6 | x | 2.7 | 3.0 | -2.0 | 2.7
CC(C)CC#Cc1ccc2c(c1)O[C@@H](CN(C)S(=O)(=O)c1cccc(F)c1)[C@H](C)CN([C@@H](C)CO)S2(=O)=O | 2.5 | x | x | 19.3 | 52.0[16.7 µM] | x
CCCNC(=O)N[C@@H]1CC[C@H](CCNS(=O)(=O)c2cccc(F)c2)O[C@H]1CO | -9.6 | -0.1 | -8.3 | 4.0 | -5.1[16.7 µM] | 1.6
CN1C(=O)c2cc(NC(=O)C3CCCCC3)ccc2OC[C@H]2O[C@H](CC(=O)NCC3CCCCC3)CC[C@@H]21 | -10.8 | -0.4 | 11.1 | -3.0 | x | -16.8

Bioassay records deposited in PubChem BioAssay by Broad Institute.
